Reference: ChEMBL document CHEMBL4513216, “Probing the Open Global Health Chemical Diversity Library for Multistage-Active Starting Points for Next-Generation Antimalarials” (ACS Infect Dis, 2020)

Experiment: Toxicity liver stage against HepG2, at 10uM
Format: cell-based
Set-up: test concentration 10 uM, cell line HepG2-A16-CD81EGFP
Settings: human, HepG2-A16-CD81EGFP cells; read-out: INHIBITION
Outline: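 Uninfected HepG2-A16-CD81EGFP cells, 3 × 10^3 per well, 1536-well, plated on prespotted compound at 10 μM final, parasite-free screening media added to match infected plates; puromycin 10 μM positive, DMSO 0.5% negative; run in parallel with 48 h PbLuc assay at 37 °C, 5% CO2; viability by CellTiter-Glo luminescence, normalized to controls.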

| SMILES | cytotoxicity at 10 µM |
| --- | --- |
| CCOC(=O)C1CCCCN1Cc1c[nH]nc1-c1ccc(F)cc1F (centres undefined) | -0.545% |
| CN1CCCC1CCNC(=O)Nc1ccccc1 (centres undefined) | 0.238% |
| CCN1CCNC(=O)C12CCN(S(=O)(=O)c1ccc(F)cc1)CC2 | 1.17% |
| COc1ccc(C[C@H]2CN(C(=O)c3ncccn3)CC[C@@H]2OC)cc1 | 4.65% |
| COCC(=O)N1Cc2nc3c(C)c(-c4cccs4)nn3c(O)c2C1 | -4.81% |
| CN1C[C@H](c2ccccc2)[C@H]2CN(C(=O)Cc3ccc(O)cc3)CC[C@H]21 | 8.14% |
| CC(=O)N1CCCC1CCc1ccnc(-c2cncnc2)c1 (centres undefined) | 1.24% |
| CN(Cc1ccc(F)cc1)[C@@H]1CN(S(=O)(=O)N(C)C)C[C@H]1O | -1.34% |
| Fc1ccc(C2(NCc3noc(C4CC4)n3)CCC2)cc1 | -0.304% |
| Cc1cccc(CNC2(CCO)CCOCC2)c1C | -14.9% |
| CCc1noc(CC)c1CNC(=O)Nc1ccc2[nH]nnc2c1 | 6% |
| O=C1CC(c2ccncc2)C2(CCN(Cc3nccs3)CC2)N1 (centres undefined) | 4.8% |
| COCC(=O)N1CC[C@@H]2O[C@@H](COCc3csc(C)n3)CC[C@@H]21 | 3.24% |
| Cn1c(CN2CCN(c3cccnc3)CC2)cc2ccccc21 | 5.33% |
| Cc1nc(N(C)C)nc(NCCc2cnccn2)c1C | -1.22% |
| O=C(c1ccccn1)N1CCC(c2nccn2Cc2ccncc2)CC1 | 1.94% |
| Cc1nc(N(C)C)ncc1C(=O)N[C@@H]1CCc2ccccc21 | 5.77% |
| CN(C)CCN(C)C[C@@H]1CN(C(=O)NC2CCCC2)C[C@@H]1CO | 1.35% |
| COCCC1CN(Cc2cn(CCC(N)=O)c3ccccc23)CCO1 (centres undefined) | -3.15% |
| COc1cc(C)c(C)cc1S(=O)(=O)N(C)CC(=O)Nc1ccon1 | 2.74% |
| O=C(c1cnc(Nc2ccccc2)nc1)N1CCS(=O)(=O)CC1 | -1.01% |
| O=C1CC(c2cccs2)c2snc(C(=O)O)c2N1 (centres undefined) | -11.1% |

| SMILES | cytotoxicity at 10 µM |
| --- | --- |
| CC(=O)N1CCC(C(=O)N(C)[C@@H]2CCC[C@@H](N3CCCC3)[C@@H]2O)CC1 | -0.156% |
| Cc1ccc(CNC(=O)Nc2nncs2)cn1 | -9.12% |
| Cc1ccc(-c2nc(CN3CCN(CCO)CC3)co2)cc1 | -23.7% |
| CC(NC(=O)NCCCn1cncn1)c1ccc2c(c1)CC(=O)N2 (centres undefined) | -8.01% |
| CCC(=O)N1CCN(C(=O)Cn2cccn2)CC1 | 0.661% |
| Cc1nc(CN(C)C2CCN(CCCOc3ccccc3C)C2)no1 (centres undefined) | 2.24% |
| Cc1ncsc1CNc1cc(N2CCCC2CO)ncn1 (centres undefined) | -12.5% |
| CCn1ccnc1CN1CCCN(C(=O)Cc2ccc(F)cc2)CC1 | -15.8% |
| CC(C)c1nc2c(n1C)CCN(CC(=O)Nc1ccnn1C(C)C)C2 | -1.3% |
| CN(Cc1ccco1)C(=O)C1CSCN1C(=O)c1cccnc1 (centres undefined) | -5.28% |
| COc1c(CNC2CCN(C(C)(C)C)CC2)c(C(C)C)nn1C | -10.9% |
| CCc1cnc(CN(C)C2CCN(CCc3cccs3)C2)o1 (centres undefined) | -16.8% |
| CCc1noc(CN2CCCC2c2noc(C3CC3)n2)n1 (centres undefined) | -3.76% |
| Cn1ccnc1C1(O)CCN(C(=O)CCc2ccccc2)CC1 | 1.37% |
| CNC(=O)C(C)(C)N1CCC[C@H]1C(=O)NCC(C)C | 1.55% |
| COc1ccc(CN2C[C@H]3CC[C@](O)(c4ccc(C)cn4)[C@H]3C2)c(F)c1 | -1.57% |
| Cc1nn(C)c(N(C)C)c1CNC1CCc2cc(F)ccc21 (centres undefined) | -15.4% |
| Cn1cc(CN2CCC3(CC(=O)N(c4ccc5c(c4)OCO5)C3)C2)cn1 (centres undefined) | -4.97% |
| O=C(CC1CC1)N1CCC2(CCCN(CCOc3ccccc3)C2)C1 (centres undefined) | -0.861% |
| CN(C)C(=O)N[C@H]1CN(Cc2ccc3c(c2)OCO3)[C@@H]2CCCO[C@H]12 | 4.32% |
| O=C1COC2(CCN(CC3CCOCC3)CC2)CN1Cc1ccccn1 | -2.76% |
| C1CC(CN2C[C@@H]3CC[C@H]2CN(Cc2nnc(C4CC4)o2)C3)C1 | 1.19% |
